Screens (PubChem)
BB579 growth dn = reduces growth of yeast BB579 in restrictive medium; S. cerevisiae BB579 growth, OD615, 48 h; inhibition, % at 10 µM; 0.51% of 140,000 active; AID 804;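 active = inhibition above a set limit, 3 SD over the mean compound inhibition, cut at about 44% in these data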
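Material: Saccharomyces cerevisiae DeaD strain BB579, replicative lifespan model yeast; buffer or medium: CSMM-D restrictive synthetic medium containing dextrose (glucose); compound: 10 µM single dose, DMSO 0.25%; timing: 48 h compound exposure at 30 °C after 4 h preincubation; signal: turbidity as optical density at 615 nm; benchmarks: positive control amphotericin B 10 µg/mL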
Yeast life ext = extends the lifespan of yeast; S. cerevisiae growth with nicotinamide, OD615; deaD strain in restrictive glucose medium; inhibition of the nicotinamide effect, % at 10 µM; 0.68% of 130,000 active;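 active = inhibition above a set limit, placed 3 SD over the median of all compounds, cut at about 26% in these data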;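 also: 0% = nicotinamide-treated wells and 100% = cells grown without nicotinamide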
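Assay system: DeaD-strain S. cerevisiae. Medium: CSMM-D glucose medium, restrictive. Reagent: nicotinamide, 1.5 mM, co-present with compound. Compound: 10 µM single point, 0.25% DMSO. Schedule: culture preincubation 4 h, compound exposure 48 h, both 30 °C. Detection: absorbance at 615 nm.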
Phagocytosis inh = macrophage phagocytosis inhibition | J774A.1 macrophage IgG-bead phagocytosis, imaging | inhibition, % at 5 µM | 0.07% of 110,000 active | AID 1029;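 active = inhibition above the mean of the plate negative controls plus 5 SD, cut at about 13% in these data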;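 also: phagocytic index as fraction of beads internalized from green versus red external bead signal; plate controls were DMSO negative control for no effect and cytochalasin-D positive control for full effect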
MRP1 act = activators of MRP-1. H69AR cells + doxorubicin, viability rescue, CellTiter-Glo. viability increase, % at 10 µM. 0.61% of 140,000 active;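 active = viability gain under doxorubicin at or above a set limit, the compound median plus 3 SD, cut at about 4.7% in these data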;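 also: MRP-1 overexpressing cells given doxorubicin 25 µM after compound pretreatment; 18-22 h compound pretreatment then 72 h with doxorubicin before readout; 0% = doxorubicin-only wells and 100% = vehicle-treated cells without doxorubicin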
SDO1 yeast rescue = compounds rescuing growth of sdo1-depleted yeast, bone marrow failure model | S. cerevisiae sdo1-depleted JHY4D growth rescue, OD600 30 h; stronger effect = higher value; pdr5 snq2 efflux-pump mutant strain | z-score at 10 µM | 0.21% of 140,000 active;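 active = z-score above 3 at both the 24 hr and the 30 hr optical density reads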;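 also: z-score against mean and SD of all compound wells on the same plate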
MRP reversal = reverses drug resistance mediated by MRP. H69AR cells + 2 uM doxorubicin, CellTiter-Glo, 72 h. 0.04% of 85,000 active. differential viability (reversal), % at 10 µM;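 active = viability drop by adding the cancer drug above about 55%, with treated viability meeting a 40% cutoff, limit read from the data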;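 also: viability without doxorubicin minus viability with 2 µM doxorubicin for each compound; larger differential means the compound sensitizes cells more to doxorubicin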
The depositor's hits bear a star; · = not tested or not shown; [ ] = dose if it differs, or a comment. The list is not random: actives were taken first. Their share in the collection is about 2.1%.

SMILES	BB579 growth dn	Yeast life ext	Phagocytosis inh	MRP1 act	SDO1 yeast rescue	MRP reversal
Cc1cccc(-n2c(N)cc(=O)nc2SCC(=O)Nc2nnc(C)s2)c1	-48	-6	0	5.7*	0.52	1
COc1ccc(N(C(=O)COc2ccccc2OC)S(=O)(=O)c2ccc(C)cc2)cc1	-9	-1	·	-1	-0.19	·
O=C(NCCc1c[nH]c2ccc(Cl)cc12)c1cccnc1	-21	-7	-2	0	0.92	10
O=C(C1=C(O)C(=O)N(CCc2ccccc2)C1c1cccnc1)c1ccco1 (configuration not stated)	-21	3	0	-1	-0.95	-11
CN(C)c1ccc(/C=C/c2nnnn2-c2ccccc2)cc1	-31	-4	0	1	-0.64	·
Cn1c(=O)c(NCCc2ccccc2)c2c3c(cccc31)C(=O)c1ccccc1-2	-38	-5	-1	-4	-0.86	64*
CC(C)(C)c1n[nH]c2c1CCCC2	-41	28*	-1	0	-0.06	·
C/C(=N\OC(=O)c1cccc(C)c1)c1sc(-c2ccccc2)nc1C	-42	1	·	4.7*	-0.09	·
CCc1nnc(NC(=O)c2ccc(S(=O)(=O)N3CCCCCC3)cc2)s1	-8	-5	·	5.4*	-0.71	1
Oc1cccc2ccc(Nc3ccccn3)nc12	97*	-20	2	-2	-2.5	0
COc1cccc(/C=C2/SC(=S)N(CC(=O)Nc3nnc(C)s3)C2=O)c1	-26	5	·	8.8*	0.67	·
Cc1cc(O)c(C=Nc2cccc(Cl)c2)c(=O)o1	-12	-11	0	-3	1.4	5
COc1cccc(/C=N/NC(=O)CNC(=O)c2ccc3c(c2)OCCO3)c1O	2	-5	-6	5.9*	1.6	·
COC(CNC(=O)C(=O)NCC1OCCN1C(=O)c1ccc(Cl)cc1)OC (configuration not stated)	-5	-2	·	-2	0.41	·
CCCCn1c(O)c(/C=C2\C=NN=C2c2ccccc2)sc1=S	-32	-8	-7	4	-1.1	·
Cc1cccc(-n2c(Cc3ccccc3)nnc2SCC(=O)N2CCOCC2)c1	-60	-9	1	-1	0.57	4
COc1cccc(/C=N/NC(=O)CNC(=O)C2COc3ccccc3O2)c1O (configuration not stated)	-11	-5	-8	9.6*	0.59	·
O=C(Nc1ccc(Br)cn1)c1cccc(-c2cc3ccccc3oc2=O)c1	-37	76*	5	-3	-0.89	·
Cn1c(=O)n(C/C=C/c2ccccc2)c(=O)c2c1nc1n2CCCN1c1ccc(F)cc1	3	-6	0	5.3*	0.15	4
O=C(CSc1ncn[nH]1)NCCC(c1ccccc1)c1ccccc1	7	-23	-4	9.8*	-0.93	3
COC(=O)CC1=NN(c2ccccc2)C(=O)/C1=C\c1ccc(OC)cc1	-38	53*	-10	0	-0.3	·
Brc1ccc(-c2nnc3n2CCCCC3)cc1	-27	-10	0	0	2.5	0
CC(=O)NC1=NN(c2ccccc2)C(=O)C1	1	-9	·	-2	0.85	·
CCN1C(=O)/C(=C/C=C2/Sc3ccc4ccccc4c3N2CCO)SC1=S	-32	0	123*[fluoresces]	-4	0.38	·
CC(C)NC(=O)CSCc1ccccc1Cl	-60	-9	-1	1	0.63	4
SMILES	BB579 growth dn	Yeast life ext	Phagocytosis inh	MRP1 act	SDO1 yeast rescue	MRP reversal
Cc1cnc(C(=O)OCC(=O)N2c3ccccc3NC(=O)C2(C)C)cn1	-5	-4	-4	0	1.1	5
COc1ccc(S(=O)(=O)Nc2ccc(N(C)C(C)=O)cc2)cc1	-25	12	192*	-1	0.3	13
CCOC(=O)c1c(-c2ccccc2)nc2ccc(C)cn12	12	-15	·	-1	-1.3	·
Fc1ccc(COc2ccc(Cl)cc2/C=N/Nc2nc(N3CCCC3)nc(N3CCCC3)n2)cc1	-100	-4	1	0	-1.8	·
O=C(c1ccc(S(=O)(=O)N2CCCC2)cc1)N1CCCc2ccccc21	-27	-3	0	-3	-0.24	-5
COc1ccc(-n2c(C)cc(C(=O)CN3C(=O)NC4(CCCc5sccc54)C3=O)c2C)cc1 (configuration not stated)	0	1	3	2	-0.47	·
CCCn1c(NCc2ccc(N(C)C)cc2)nc2ccccc21	-4	-5	0	-1	0.09	8
Cc1nc(-c2ccccc2)nc2[nH]ccc(=O)c12	-27	-12	0	0	-0.15	15
CC1=NN(c2ccc(C)cc2C)C(=O)C1C(c1ccccc1O)C1C(=O)N(c2ccc(C)cc2C)N=C1C (configuration not stated)	-44	17	-13	5.6*	-0.06	·
O=C1c2ccccc2C(=O)N1CCc1csc(-c2ccc(F)cc2)n1	7	-16	0	0	-0.93	·
COC(=O)c1ccc(OC)c(CSc2nnc(COc3ccc(Cl)cc3)o2)c1	-34	-6	·	6.9*	-0.75	10
N#Cc1c(-c2ccccc2)c(-c2ccccc2)nn(CC(=O)NNC(=O)Nc2ccccc2)c1=O	-10	62*	·	-1	-0.36	·
O=C(O)CCC(=O)Nc1sc2c(c1C(=O)Nc1cccc3ccccc13)CCCCC2	-19	30*	-3	-4	0.04	·
O=C(NNC1=C(C(=O)C(F)(F)F)CCC1)c1ccc(Cl)cc1	-40	9	-2	6.4*	0.42	-28
COc1ccc(Cc2nnc(N/N=C/c3ccc(O)cc3O)[nH]c2=O)cc1OC	23	2	-9	6.0*	0.99	·
CC(=O)Nc1cccc2ncccc12	0	3	-10	-2	1.3	·
COc1ccccc1NC(=O)c1sc2nc(Cc3ccccc3)cc(C(F)(F)F)c2c1N	-10	-12	-1	-1	-0.56	·
O=C(O)Cc1ccc(N=Cc2c(O)ccc3ccccc23)cc1	-30	57*	-4	0	-0.62	·
OCc1ccnc2c(O)cccc12	54*	-14	0	-5	-0.54	·
CCOC(=O)CS(=O)(=O)c1nc(-c2ccccc2)cc(C(F)(F)F)n1	-45	·	-1	-1	-1.5	0
